# Results published in article PMC4170804 (Bioorganic & medicinal chemistry, 2013).
# Where two headings read alike, the source gives them in different places.
# Tests used:
# HeLa cells [1] = test: Antiproliferative assay, human cervix carcinoma HeLa cells; type: cell-based; settings: 48 h, read-out: IC50 ± SD, HeLa
# tubulin = test: Inhibition of [3H]colchicine binding to tubulin; set-up: species or system bovine; settings: for Colchicine binding % ± SD (inhibition of [3H]colchicine binding): tubulin 1 µM, colchicine 5 µM, tested compound 5 µM
# Molt4/C8 cells = test: Antiproliferative assay, human T-leukemia Molt4/C8 cells; type: cell-based; settings: for IC50: Homo sapiens, Molt4/C8, 48 h, read-out: IC50 ± SD, Molt4/C8
# FM3A/0 cells = test: Antiproliferative assay, murine mammary carcinoma FM3A/0 cells; type: cell-based; settings: for IC50: read-out: IC50 ± SD, FM3A/0
# [2] = system: epithelial carcinoma (A431) cells; settings: cited from earlier work
# CEM/0 cells = test: Antiproliferative assay, human T-leukemia CEM/0 cells; type: cell-based; settings: read-out: IC50 ± SD, CEM/0, 48 h, Coulter counter
# [3] = system: human pancreatic tumor (MIA PaCa-2) cells; settings: cited from earlier work
# [4] = system: panel of human cancer cell lines; test: Antiproliferative activity, panel of additional human cancer cell lines; type: cell-based; settings: read-out: IC50 values against additional human cancer cell lines
# Procedure, shortened: (§1)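 Cells were seeded at 300,000–500,000 cells/mL and mixed 1:1 with serial dilutions of test compound. They were incubated 48 h at 37 °C, and cell number was counted with a Coulter counter.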
# HeLa cells [5] = test: Mitochondrial ROS production; type: cell-based, human; settings: 24 or 48 h, versus control cells
# [6] = system: cleaved caspase-3, cleaved caspase-9, PARP, Bcl-2, Mcl-1, XIAP in HeLa cells; test: Western blot of caspases, PARP, Bcl-2, Mcl-1, XIAP in HeLa cells; type: cell-based, human
# Procedure, shortened: (§2)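 HeLa cells were treated with test compound for 24 or 48 h, washed twice in ice-cold PBS, and lysed on ice for 30 min. Lysis buffer was T-PER with 300 mM NaCl, 1 mM orthovanadate, 2 mM AEBSF and protease inhibitors. Lysates were cleared at 15,000g (4 °C, 10 min). 20 µg protein went to SDS–PAGE, PVDF transfer and overnight blocking. Primary antibodies ran 2 h at room temperature, then HRP secondary and ECL. Membranes were stripped and reprobed for β-actin as loading control.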
# MCF-7 cells = test: Antiproliferative assay, mammary carcinoma MCF-7; type: cell-based; settings: Homo sapiens, MCF7, read-out: IC50 ±SD, MCF-7
# Procedure, shortened: as §1
# [7] = system: cyclin B, p-cdc2 Y15, cdc25C in HeLa cells; test: Western blot of G2/M regulatory proteins in HeLa cells; type: cell-based, human
# Procedure, shortened: as §2
# Jurkat cells [8] = test: Antiproliferative assay, T-leukemia Jurkat; type: cell-based; settings: Homo sapiens, read-out: IC50 ±SD, Jurkat
# Procedure, shortened: as §1
# Jurkat cells [9] = test: Flow cytometric cell cycle analysis, Jurkat; type: cell-based, human; settings: 24 h
# Procedure, shortened: (§3)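 Exponentially growing cells (5 × 105 for HeLa) were exposed to test compound at 15–250 nM for 24 h. Cells were fixed in ice-cold 70% ethanol, then treated with lysis buffer containing RNase A and 0.1% Triton X-100. After propidium iodide staining, DNA content was analysed by flow cytometry for cell-cycle distribution. Values are mean ± SEM of three independent experiments.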
# bovine brain tubulin = test: Inhibition of tubulin polymerization; type: biochemical; settings: greater than that of 1
# [10] = system: panel of human and murine tumor cell lines; test: Antiproliferative activity, panel of human and murine tumor cell lines; type: cell-based
# Procedure, shortened: as §1
# HOS, OST TK- cells = test: Antiproliferative assay, osteosarcoma HOS, OST TK-; type: cell-based; settings: Homo sapiens, read-out: IC50 ±SD, HOS, OST TK-
# Procedure, shortened: as §1
# [11] = system: wide panel of cancer cell lines; test: Antiproliferative activity, wide panel of cancer cell lines; type: cell-based; settings: read-out: IC50 against a wide panel of cancer cell lines
# Procedure, shortened: as §1
# HeLa cells [12] = test: Flow cytometric cell cycle analysis, HeLa; type: cell-based, human; settings: 24 h
# Procedure, shortened: as §3
# HeLa cells [13] = test: Annexin-V/PI apoptosis assay; type: cell-based, human; settings: 24 h, further increased at 48 h even at 15 nM
# PC-3 cells = test: Antiproliferative assay, prostate PC-3; type: cell-based; settings: Homo sapiens, PC-3, read-out: IC50 ±SD, PC-3
# Procedure, shortened: as §1
# Raji cells = test: Antiproliferative assay, B-cell lymphoma Raji; type: cell-based; settings: Homo sapiens, read-out: IC50 ±SD, Raji
# Procedure, shortened: as §1
# HeLa cells [14] = test: Mitochondrial membrane potential; type: cell-based, human; settings: 24 or 48 h
# L1210 cells = test: Antiproliferative assay, murine leukemia L1210 cells; type: cell-based; settings: Mus musculus, L1210, 48 h, read-out: IC50 ± SD, L1210
# [15] = at higher concentrations (range 15 to 250 nM)
smiles,measurement,setting,value
"CCOC(=O)c1cc(CCc2cc(OC)ccc2OC)sc1N [Compound 2b, Ethyl 2-amino-5-[2-(2,5-dimethoxyphenyl)ethyl]thiophene-3-carboxylate]",IC50,"HeLa cells [1]; Homo sapiens, HeLa",0.31 µM
same,Colchicine binding % ± SD (inhibition of [3H]colchicine binding),tubulin,46 ± 0.9%
same,IC50,Molt4/C8 cells,1.1 ± 0.1 µM
same,IC50,"FM3A/0 cells; Mus musculus, FM3A/0, 48 h",1.9 ± 0.5 µM
"COC(=O)c1cc(CCc2cc(OC)ccc2OC)ccc1O [Compound 1, reference compound]","antiproliferative activity, A431",[2],active at low micromolar concentrations
same,IC50,CEM/0 cells,0.44 ± 0.01 µM
same,"antiproliferative activity, MIA PaCa-2",[3],active at low micromolar concentrations
same,IC50,"HeLa cells [1]; human cervix carcinoma HeLa, Coulter counter",0.41 ± 0.08 µM
same,Colchicine binding % ± SD (inhibition of [3H]colchicine binding),tubulin,52 ± 4%
same,fold less active in FM3A cells than the other cell lines examined,FM3A/0 cells; FM3A vs other cell lines,about 30 fold
same,IC50,"FM3A/0 cells; murine mammary carcinoma FM3A/0, 48 h, Coulter counter",13 ± 0.2 µM
"N#Cc1cc(CCc2ccccc2)sc1N [Compound 2m, 2-Amino-5-phenylethylthiophene-3-carbonitrile]",IC50,"HeLa cells [1]; Homo sapiens, HeLa",35 ± 3.1 µM
same,IC50,"FM3A/0 cells; Mus musculus, FM3A/0, 48 h",62 ± 3.2 µM
"COc1ccc(CCc2cc(C#N)c(N)s2)cc1 [Compound 2l, 2-Amino-5-[2-(4-methoxyphenyl)ethyl]thiophene-3-carbonitrile]",IC50,"HeLa cells [1]; Homo sapiens, HeLa",19 ± 13 µM
same,IC50,"FM3A/0 cells; Mus musculus, FM3A/0, 48 h",31 ± 27 µM
"COc1ccc(OC)c(CCc2cc(C#N)c(N)s2)c1 [Compound 2c, 2-Amino-5-[2-(2,5-dimethoxyphenyl)ethyl]thiophene-3-carbonitrile]",IC50,[4],0.012 to 0.086 µM
same,"ROS production (HE, H2-DCFDA)",HeLa cells [5],induced the production of significant amounts of ROS
same,caspase-9 activation,"[6]; 50 and 100 nM, 24 h",early activation of caspase-9 at 24 h
same,caspase-3 and PARP activation,"[6]; 50 and 100 nM, 48 h",activation of caspase-3 and of the caspase-3 substrate PARP
same,expression of anti-apoptotic proteins Bcl-2 and Mcl-1,[6]; both concentrations used (50 and 100 nM),remarkably reduced after a 24 h and disappeared after a 48 h treatment
same,expression of XIAP,[6]; concomitant with caspase activation,strongly reduced
same,IC50,MCF-7 cells,0.025 ± 0.001 µM
same,cyclin B1 expression,"[7]; 50 and 100 nM, 24 and 48 h",marked increase in cyclin B1 expression
same,cdc25C phosphorylation state / expression,"[7]; 50 and 100 nM, 24 h and 48 h",slower migrating forms of phosphatase cdc25C appeared at 24 h
same,phosphorylation of cdc2 (Tyr15),[7]; after 24 h,dramatic de-phosphorylation of cdc2 (Tyr15)
same,IC50,Jurkat cells [8],0.012 ± 0.008 µM
same,lowest concentration with a rise in G2/M cells,Jurkat cells [9],30 nM
same,cells arrested in G2/M,Jurkat cells [9]; [15],more than 80%
same,tubulin assembly inhibitory activity relative to 1,bovine brain tubulin,3 fold
same,inhibition of colchicine binding relative to 1,tubulin; more active than 1,1.5 fold
same,Colchicine binding % ± SD (inhibition of [3H]colchicine binding),tubulin,84 ± 5%
same,enhancement of antiproliferative activity with respect to 1,[10]; in four cell lines,3–230 fold
same,IC50,[10]; read-out: IC50 values against panel of human and murine tumor cell lines,0.035 to 0.13 µM
same,IC50,"HOS, OST TK- cells",0.024 ± 0.013 µM
same,IC50,[11],0.017 to 0.13 µM
same,IC50,"FM3A/0 cells; Mus musculus, FM3A/0, 48 h",0.056 ± 0.004 µM
same,lowest concentration with a rise in G2/M cells,HeLa cells [12],30 nM
same,cells arrested in G2/M,HeLa cells [12]; [15],more than 80%
same,annexin-V positive cells (apoptosis),HeLa cells [13],accumulation of annexin-V positive cells in a concentration-dependent manner
same,IC50,PC-3 cells,0.025 ± 0.013 µM
same,IC50,Raji cells,0.064 ± 0.025 µM
same,"cells with depolarized mitochondria (Δψmt, JC-1)",HeLa cells [14],time and concentration-dependent increase in the proportion of cells with depolarized mitochondria
"COc1ccccc1CCc1cc(C#N)c(N)s1 [Compound 2k, 2-Amino-5-[2-(2-methoxyphenyl)ethyl]thiophene-3-carbonitrile]",IC50,"HeLa cells [1]; Homo sapiens, HeLa",7.8 ± 2.1 µM
same,IC50,Molt4/C8 cells,2 ± 0.2 µM
same,IC50,"FM3A/0 cells; Mus musculus, FM3A/0, 48 h",22 ± 3.1 µM
"COC(=O)c1cc(CCc2ccc(OC)cc2C)sc1N [Compound 2h, Methyl 2-amino-5-[2-(4-methoxy-2-methylphenyl)ethyl]thiophene-3-carboxylate]",IC50,"FM3A/0 cells; Mus musculus, FM3A/0, 48 h",45 ± 16 µM
"CCOC(=O)c1cc(CCc2ccc(OC)cc2)sc1N [Compound 2j, Ethyl 2-amino-5-[2-(4-methoxyphenyl)ethyl]thiophene-3-carboxylate]",IC50,L1210 cells,20 ± 10 µM
same,IC50,"HeLa cells [1]; Homo sapiens, HeLa",39 ± 0.2 µM
same,IC50,Molt4/C8 cells,0.34 ± 0.5 µM
same,"IC50 values in Molt4/C8, in words",Molt4/C8 cells,submicromolar
same,IC50,"FM3A/0 cells; Mus musculus, FM3A/0, 48 h",48 ± 5.2 µM
"COc1ccc(OC)c(-c2cc(C#N)c(N)s2)c1 [Compound 2o, 2-Amino-5-(2,5-dimethoxyphenyl)thiophene-3-carbonitrile]",IC50,L1210 cells,76 ± 3.2 µM
same,IC50,"HeLa cells [1]; Homo sapiens, HeLa",71 ± 20 µM
"CCOC(=O)c1cc(CCc2ccccc2OC)sc1N [Compound 2i, Ethyl 2-amino-5-[2-(2-methoxyphenyl)ethyl]thiophene-3-carboxylate]",IC50,"HeLa cells [1]; Homo sapiens, HeLa",45 ± 6.2 µM
same,IC50,Molt4/C8 cells,6.9 ± 0.8 µM
same,IC50,"FM3A/0 cells; Mus musculus, FM3A/0, 48 h",53 ± 7.2 µM
"COC(=O)c1c(N)sc(CCc2cc(OC)ccc2OC)c1C [Compound 2d, Methyl 2-amino-5-[2-(2,5-dimethoxyphenyl)ethyl]-4-methylthiophene-3-carboxylate]",IC50,L1210 cells,46 ± 3.2 µM
same,IC50,"HeLa cells [1]; Homo sapiens, HeLa",35 ± 7.1 µM
same,IC50,Molt4/C8 cells,47 ± 16 µM
same,IC50,"FM3A/0 cells; Mus musculus, FM3A/0, 48 h",44 ± 8.1 µM
"COC(=O)c1cc(-c2cc(OC)ccc2OC)sc1N [Compound 2n, Methyl 2-amino-5-(2,5-dimethoxyphenyl)thiophene-3-carboxylate]",IC50,L1210 cells,50 ± 5.2 µM
same,IC50,"HeLa cells [1]; Homo sapiens, HeLa",37 ± 6.1 µM
same,IC50,"FM3A/0 cells; Mus musculus, FM3A/0, 48 h",52 ± 1 µM
"COC(=O)c1cc(CCc2cc(OC)ccc2OC)sc1N [Compound 2a, Methyl 2-amino-5-[2-(2,5-dimethoxyphenyl)ethyl]thiophene-3-carboxylate]",IC50,L1210 cells,1.8 ± 0.1 µM
same,IC50,"HeLa cells [1]; Homo sapiens, HeLa",0.77 ± 0.17 µM
same,Colchicine binding % ± SD (inhibition of [3H]colchicine binding),tubulin,52 ± 0.9%
same,"IC50 values in Molt4/C8, in words",Molt4/C8 cells,submicromolar
same,IC50,"FM3A/0 cells; Mus musculus, FM3A/0, 48 h",2.3 ± 0.6 µM
"COC(=O)c1cc(CCc2ccccc2OC)sc1N [Compound 2f, Methyl 2-amino-5-[2-(2-methoxyphenyl)ethyl]thiophene-3-carboxylate]",IC50,L1210 cells,17 ± 5.3 µM
same,IC50,"HeLa cells [1]; Homo sapiens, HeLa",15 ± 1.3 µM
same,IC50,"FM3A/0 cells; Mus musculus, FM3A/0, 48 h",34 ± 5.6 µM
"CCOC(=O)c1c(N)sc(CCc2cc(OC)ccc2OC)c1C(=O)OCC [Compound 2e, Diethyl 2-amino-5-[2-(2,5-dimethoxyphenyl)ethyl]thiophene-3,4-dicarboxylate]",IC50,L1210 cells,34 ± 3.2 µM
same,IC50,Molt4/C8 cells,24 ± 2.2 µM
same,IC50,"FM3A/0 cells; Mus musculus, FM3A/0, 48 h",33 ± 9.1 µM
